Our source for the ED50 and Activity values is ChEMBL document CHEMBL1146906, “Novel potent anticonvulsant agent containing a tetrahydroisoquinoline skeleton” (2006).

SMILES strings stand for the structures. Some results are limits rather than exact numbers.

Assay [1] relates to Mus musculus. The experiment in a line: Anticonvulsant activity against clonic phase of audiogenic seizures in ip dosed DBA/2 mouse. To be noted: DBA/2, ip. It counts as functional. Put shortly:
(§1)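 DBA/2 mice of either sex, groups of 10, given vehicle or each dose intraperitoneally, then exposed to auditory stimulation […]. Incidence of each seizure phase scored. ED50 per phase from dose-response curves fitted by Litchfield and Wilcoxon method. Groups compared by Fisher's exact probability test.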

In assay [2] the test system is Mus musculus. Put plainly: Anticonvulsant activity against tonic phase of audiogenic seizures in ip dosed DBA/2 mouse. To be noted: DBA/2, ip. The assay is classed as functional. A digest of the protocol: as §1
Another assay is filed under the species Rattus norvegicus. The experiment in a line: Inhibition of AMPA-induced membrane current in Wistar rat olfactory cortex at 0.5 uM by voltage clamp method. The assay is classed as functional. On the set-up: scale not given: the % may be the effect or the level left. A digest of the protocol:
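Transverse olfactory cortex slices from male Wistar rats, kept in oxygenated Krebs solution and superfused with 1 µM TTX. Neurons voltage-clamped at -70 mV. Test agent diluted from DMSO stock into Krebs (0.1-1% v/v DMSO) and pre-incubated 10 min. Peak inward currents evoked by 0.25-5 µM AMPA measured. Pooled means, N = 7.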

Assay [3] concerns the target Glutamate receptor ionotropic, AMPA (Rattus norvegicus) (UniProt P19491+P19492+P19493+P19490). The experiment in a line: Displacement of [3H]AMPA from AMPA receptor at 0.5 uM. The assay is classed as protein-complex assay. A digest of the protocol: (§2)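 Radioligand binding assays run at 0.5 µM test compound, using [3H]AMPA, [3H]CGP 39653 or [3H]kainic acid as ligand.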
In general terms: Loss of bound radioactivity is the signal in a displacement assay; it reports binding, not function.

In assay [4] the target is Glutamate NMDA receptor (Rattus norvegicus) (UniProt P35439+Q00959+Q00960+Q00961+Q62645+Q8VHN2+Q9R1M7). The experiment in a line: Displacement of [3H]CGP-39653 from NMDA receptor at 0.5 uM. The assay is classed as protein-complex assay. Put shortly:
as §2

Assay [5] has as its target Glutamate receptor ionotropic, kainate (Rattus norvegicus) (UniProt P22756+Q01812+P42260+P42264+Q63273). Put plainly: Displacement of [3H]kainic acid from kainate receptor at 0.5 uM. It counts as protein-complex assay. Put shortly:
as §2

As usually defined, the ED50 is the midpoint of the dose-response relation. On to `CCN(CC)CC(=O)N1CCc2cc(OC)c(OC)cc2C1c1ccc(Cl)cc1` (stereo not drawn), for which the ED50 stood at 24.7 µmol/kg in the assay with Mus musculus [1] and 11.8 µmol/kg with Mus musculus [2].
The molecule `COc1cc2c(cc1OC)C(c1ccc(Cl)cc1)N(C(C)=O)CC2` (stereo not drawn) returned an Activity in the assay listed under Rattus norvegicus of 7%.
For the molecule `COc1cc2c(cc1OC)C(c1cccc(N)c1)N(C(=O)CN1CCCCC1)CC2` (stereo not drawn), the results for the ED50 in the assay on Mus musculus [1] and in the assay with Mus musculus [2] were 70.2 µmol/kg and 47.3 µmol/kg, respectively.
Take `COc1cc2c(cc1OC)C(c1ccc(F)cc1)N(C(=O)CN1CCOCC1)CC2` (stereo not drawn): the ED50 turned out to be 71.7 µmol/kg in the assay on Mus musculus [1] and 46.9 µmol/kg with Mus musculus [2].
In the same order, the values of `COc1cc2c(cc1OC)C(c1ccc(N)cc1)N(C(=O)CN1CCOCC1)CC2` (stereo not drawn) are 87.5 µmol/kg and 63.4 µmol/kg.
The like results for `COc1cc2c(cc1OC)C(c1ccccc1)N(C(=O)CN1CCOCC1)CC2` (stereo not drawn) were, in that order, > 100 µmol/kg and > 100 µmol/kg.
For `CCN(CC)CC(=O)N1CCc2cc(OC)c(OC)cc2C1c1ccc(F)cc1` (stereo not drawn), the results for the median effective dose (ED50) with Mus musculus [1] and in the assay with Mus musculus [2] were 44.5 µmol/kg and 33 µmol/kg, respectively.
In the same order, the values of `CCN(CC)CC(=O)N1CCc2cc(OC)c(OC)cc2C1c1cccc([N+](=O)[O-])c1` (stereo not drawn) are 38.6 µmol/kg and 16.7 µmol/kg.
`COc1cc2c(cc1OC)C(c1cccc(N)c1)N(C(=O)CN1CCOCC1)CC2` (stereo not drawn): the ED50 in the assay on Mus musculus [1] turned out to be 63.4 µmol/kg; with Mus musculus [2], 34.3 µmol/kg.
The like results for `CCN(CC)CC(=O)N1CCc2cc(OC)c(OC)cc2C1c1ccccc1` (stereo not drawn) were, in that order, 49.1 µmol/kg and 34.8 µmol/kg.
`CC(=O)N1N=C(c2ccc(N)cc2)c2cc3c(cc2C[C@H]1C)OCO3` [TALAMPANEL] had an ED50 in the assay with Mus musculus [2] of 9.7 µmol/kg.
Consider `COc1cc2c(cc1OC)C(c1cccc([N+](=O)[O-])c1)N(C(=O)CN1CCOCC1)CC2` (stereo not drawn), for which the ED50 in the assay with Mus musculus [1] and in the assay with Mus musculus [2] was > 100 µmol/kg each time.
On to `COc1cc2c(cc1OC)C(c1ccc([N+](=O)[O-])cc1)N(C(=O)CN1CCOCC1)CC2` (stereo not drawn), for which the results for the ED50 in the assay on Mus musculus [1] and with Mus musculus [2] were > 100 µmol/kg and 56.5 µmol/kg, respectively.
The like results for `COc1cc2c(cc1OC)C(c1ccc(Br)cc1)N(C(=O)CN1CCOCC1)CC2` (stereo not drawn) were, in that order, > 100 µmol/kg and 83.8 µmol/kg.
Regarding `COc1cc2c(cc1OC)C(c1ccccc1)N(C(=O)CN1CCCCC1)CC2` (stereo not drawn), the ED50 in the assay with Mus musculus [1] and in the assay with Mus musculus [2] was > 100 µmol/kg in each case.
`COc1cc2c(cc1OC)C(c1cccc([N+](=O)[O-])c1)N(C(=O)CN1CCCCC1)CC2` (stereo not drawn): the figures for the 50% effective dose (ED50) in the assay on Mus musculus [1] and in the assay on Mus musculus [2] were > 100 µmol/kg and 82.8 µmol/kg, respectively.
With `CCN(CC)CC(=O)N1CCc2cc(OC)c(OC)cc2C1c1cccc(N)c1` (stereo not drawn), the ED50 in the assay with Mus musculus [1] stood at 111 µmol/kg; with Mus musculus [2] it was 50.5 µmol/kg.
In the same order, the values of `COc1cc2c(cc1OC)C(c1ccc(Cl)cc1)N(C(=O)CN1CCCCC1)CC2` (stereo not drawn) are 39.8 µmol/kg and 17 µmol/kg.
In the same order, the values of `CCN(CC)CC(=O)N1CCc2cc(OC)c(OC)cc2C1c1ccc(N)cc1` (stereo not drawn) are 80.2 µmol/kg and 49 µmol/kg.
The like results for `COc1cc2c(cc1OC)C(c1ccc([N+](=O)[O-])cc1)N(C(=O)CN1CCCCC1)CC2` (stereo not drawn) were, in that order, > 100 µmol/kg and > 100 µmol/kg.
Regarding `CCN(CC)CC(=O)N1CCc2cc(OC)c(OC)cc2C1c1ccc([N+](=O)[O-])cc1` (stereo not drawn), the ED50 in the assay on Mus musculus [1] and with Mus musculus [2] was > 100 µmol/kg throughout.
In the case of `COc1cc2c(cc1OC)C(c1ccc(F)cc1)N(C(=O)CN1CCCCC1)CC2` (stereo not drawn), the ED50 is 82.8 µmol/kg in the assay with Mus musculus [1] and 63 µmol/kg with Mus musculus [2].
In the same order, the values of `CCN(CC)CC(=O)N1CCc2cc(OC)c(OC)cc2C1c1ccc(Br)cc1` (stereo not drawn) are 50.5 µmol/kg and 24.7 µmol/kg.
`COc1cc2c(cc1OC)C(c1ccc(N)cc1)=NNC(=O)C2`: it took a dose of 15 µmol/kg to reach the 50% effect level with Mus musculus [1] (ED50).
With `COc1cc2c(cc1OC)C(c1ccc(Cl)cc1)N(C(=O)CN1CCOCC1)CC2` (stereo not drawn), the values for the ED50 in the assay with Mus musculus [1] and with Mus musculus [2] were > 100 µmol/kg and 82.8 µmol/kg, respectively.
Turning to `COc1cc2c(cc1OC)C(c1ccc(N)cc1)N(C(=O)CN1CCCCC1)CC2` (stereo not drawn), the ED50 was found to be 84.9 µmol/kg with Mus musculus [1] and 45.3 µmol/kg in the assay with Mus musculus [2].
Consider `COc1cc2c(cc1OC)C(c1ccc(Br)cc1)N(C(=O)CN1CCCCC1)CC2` (stereo not drawn), for which the Activity in the assay listed under Rattus norvegicus is 6%; in assay [3] it was < 6%; in assay [4] it was < 6%; in assay [5] it was < 6%.
